Source: PubChem BioAssay
ABHD5 PLIN5 PPI: blocks binding of human ABHD5 to perilipin-5. Q00G26+Q8WTS1. Split G. princeps luciferase complementation, luminescence, 4 h. inhibition, % at 4 µM. 360,000 tested, 0.78% active. AID 602281;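 active = inhibition above the mean inhibition across every tested compound plus 3 SD, cut at about 22% in these data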;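 also: 0% = DMSO only wells and the 100% control is not disclosed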
Beta2AR agonist: agonists of human beta-2 adrenergic receptor inducing internalization. response, % (concentration not given with the values). AID 504454. 340,000 tested, 0.43% active. Am2.2-beta2AR cells, FAP receptor internalization, flow cytometry;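 active = response above a set limit, near 3 SD of response in nonfluorescent compounds, cut at about 42% in these data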
Target sequence (P07550 whole entry, looked up): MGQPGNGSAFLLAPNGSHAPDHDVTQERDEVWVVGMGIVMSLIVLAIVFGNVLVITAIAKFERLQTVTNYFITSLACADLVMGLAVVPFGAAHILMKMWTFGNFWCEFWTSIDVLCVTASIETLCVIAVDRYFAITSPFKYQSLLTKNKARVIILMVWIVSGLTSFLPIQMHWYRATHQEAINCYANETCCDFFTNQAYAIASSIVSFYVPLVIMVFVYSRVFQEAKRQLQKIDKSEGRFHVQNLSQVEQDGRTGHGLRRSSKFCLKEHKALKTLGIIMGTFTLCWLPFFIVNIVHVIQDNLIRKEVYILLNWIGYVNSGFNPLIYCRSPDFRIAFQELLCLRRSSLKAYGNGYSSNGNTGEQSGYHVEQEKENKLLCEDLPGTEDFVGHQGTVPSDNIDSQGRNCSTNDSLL
Dynein transport: blocks dynein driven cargo transport along microtubules; 3617.4 mouse cells, GR-EGFP nuclear translocation imaging; test concentration mostly 20 µM; stimulated with dexamethasone, 1 µM; active compounds read low; z-score, hits read low; 220,000 tested, 0.47% active;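 active = plate z-score of nuclear minus cytoplasmic receptor signal below a set negative limit, without overly bright fluorescence or cell loss, cut at about -3.5 in these data, passing the limit was not always enough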;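 also: z-score of nuclear minus cytoplasmic ring GR-EGFP intensity difference per well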
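Schedule: 48 h induction, then 1 h compound, then 30 min agonist, 37 °C. Buffer or medium: tetracycline-free induction medium containing charcoal-stripped FBS. Reagent: 1.0 µM final dexamethasone stimulus. Evaluation: nuclear versus cytoplasmic GR-EGFP signal, averaged per well. Signal: high-content fluorescence imaging after fixation.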
TLR4 MyD88 comp: TLR4-MyD88 interaction inhibition in cells | O00206+Q99836 | HeLa CL3-4 TLR4/MyD88 BLA complementation, FRET ratio | inhibition, % at 8.4 µM | 200,000 tested, 0.18% active | AID 861; in the data active = inhibition above about 25%;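 also: 0% = vehicle and 100% = reference inhibitor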
NOD2-RIPK2 inh: NOD2-RIPK2 protein interaction inhibition | CHO BLA complementation NOD2-RIPK2, CCF4 ratio | 360,000 tested, 0.38% active | AID 624267 | inhibition, % at 4.98 µM | O43353; in the data active = inhibition above about 21%;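 also: 0% = vehicle only and 100% = reference blocker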
TLR9-MyD88 block: blocks human TLR9 binding to MyD88 | inhibition, % at 4.98 µM | 340,000 tested, 0.21% active | CHO BLA complementation TLR9-MyD88, CCF4 FRET ratio | Q9NR96+Q99836;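 active = inhibition above the mean over all tested compounds plus 3 SD, cut at about 21% in these data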;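 also: 0% = DMSO only wells and 100% = clavulanate BLA inhibitor control wells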
TLR4 MyD88 cnf: TLR4-MyD88 interaction inhibition confirmed | shares compounds with TLR4 MyD88 comp | HeLa CL3-4 BLA complementation, CCF4 FRET ratio | inhibition, % at 8.4 µM | 350 tested, 50% active | AID 941;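 active = mean inhibition across three repeat runs above about 25% carried over from the earlier screen, limit read from the data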;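 also: plate controls were DMSO only for no effect and clavulanic acid blocking BLA at full dose for full effect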
BLA inh HeLa: inhibits beta-lactamase activity, counter-screen to TLR4-MyD88 binding inhibitors; HeLa BLA reporter, CCF4 FRET ratio; inhibition, % at 8.4 µM; shares compounds with TLR4 MyD88 comp; 350 tested, 63% active;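 active = mean inhibition over three repeats above about 26% taken from the earlier screen, limit read from the data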;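 also: HeLa cells stably expressing beta-lactamase reporter as counterscreen for TLR4-MyD88 inhibitors; 0% = DMSO and 100% = clavulanic acid full inhibition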
Dynein inh conf: dynein cargo transport inhibition, confirmation; 3617.4 GR-EGFP nuclear translocation imaging, dexamethasone-induced; calls only at 20 µM; AID 463116; 1,000 tested, 69% active; shares compounds with Dynein transport;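 active = inhibition of receptor movement into the nucleus at or above a set limit in both runs, with normal cell brightness and cell count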;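 also: dexamethasone at 1 µM final in well for 30 min; nuclear minus cytoplasmic GR-EGFP mean intensity difference in channel 2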
TLR9-MyD88 cf: TLR9-MyD88 interaction inhibition, confirmation; AID 540250; inhibition, % at 4.98 µM; 680 tested, 51% active; shares compounds with TLR9-MyD88 block; CHO TLR9/MyD88 BLA complementation, CCF4 FRET ratio;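 active = mean inhibition across three repeats above about 21% taken from the earlier screen, limit read from the data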;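 also: blue over green emission ratio reports constitutive TLR9 MyD88 association via BLA complementation; 0% = DMSO vehicle wells and 100% = clavulanate BLA inhibitor wells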
BLA counter-1: beta-lactamase reporter inhibition, counter-screen artifact; shares compounds with TLR9-MyD88 block; CHO-BLA cells, CCF4 FRET ratio, BLA reporter; inhibition, % at 4.98 µM; 680 tested, 7% active;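 active = mean inhibition above a 50% cutoff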;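 also: counterscreen of TLR9-MyD88 hits on CMV-driven BLA in CHO-K1 cells; 0% = DMSO alone and 100% = clavulanate blocking BLA; higher means less blue over green ratio so more BLA blockade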
TLR9 CHO cytotox: CHO cell toxicity counter-screen for TLR9-MyD88 inhibitors; shares compounds with TLR9-MyD88 block; TLR9-MyD88 CHO cells cytotoxicity, luminescence; inhibition, % at 4.98 µM; 680 tested, 39% active; AID 588336; in the data active = inhibition above about 11%
ABHD5-PLIN5 conf: ABHD5-PLIN5 interaction inhibition, confirmed | 2,200 tested, 67% active | AID 651612 | shares compounds with ABHD5 PLIN5 PPI | biochemical ABHD5-PLIN5 interaction, luminescence | inhibition, % at 4 µM; in the data active = inhibition above about 23%;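 also: 0% = DMSO vehicle wells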
HNF4 split-luc: active in HNF4 split-luciferase counter-screen for ABHD5-PLIN5 inhibitors | shares compounds with ABHD5 PLIN5 PPI | HNF4 dimerization, luminescence, biochemical | inhibition, % at 4 µM | 2,200 tested, 77% active | AID 651674;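 active = mean inhibition across replicate wells exceeding the computed hit threshold, cut at about 13% in these data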;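 also: light from luciferase halves that rejoin when HNF4 fusion proteins dimerize; 0% = DMSO only wells and the 100% control is not given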
NOD2 RIPK2 conf: confirmation of human NOD2-RIPK2 interaction inhibitors | shares compounds with NOD2-RIPK2 inh | CHO cells, NOD2-RIPK2 BLA complementation, CCF4 FRET | inhibition, % at 4.98 µM | 1,200 tested, 70% active | AID 624370;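 active = mean inhibition across replicates above a set limit taken from the earlier primary screen, cut at about 21% in these data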;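 also: 0% = DMSO-only wells and the high end = clavulanate BLA-blocked wells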
BLA counter-2: NOD2-RIPK2 counterscreen BLA reporter activity; 1,200 tested, 57% active; CHO BLA reporter, CCF4 FRET ratio; shares compounds with NOD2-RIPK2 inh; AID 624371; inhibition, % at 4.98 µM;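 active = mean inhibition above the low-control mean inhibition plus three low-control SD, cut at about 11% in these data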;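 also: 0% = DMSO only wells and 100% = clavulanate high control wells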
* hit, by the source's call; / = not tested or not shown; + = active, no number. Sampled rows, rich in hits. Any-hit rate of the full collection: about 1.6%.

SMILES	ABHD5 PLIN5 PPI	Beta2AR agonist	Dynein transport	TLR4 MyD88 comp	NOD2-RIPK2 inh	TLR9-MyD88 block	Dynein inh conf	others
COc1ccc(OC)c(N2C(=O)NC(=O)/C(=C\c3ccc([N+](=O)[O-])s3)C2=O)c1	1	16	-5.6*	-4	-3	2	+
O=C1NC(=O)N(Cc2ccc(F)cc2)C(=O)/C1=C\C=C\c1ccco1	29*	48*	-5.1*	/	-2	-1	+	ABHD5-PLIN5 conf=96*;HNF4 split-luc=62*
CCS(=O)(=O)CCSP(=O)(OC)OC	-3	2	/	/	5	-3	/
CN1C(=O)NC(=O)/C(=C/c2ccc([N+](=O)[O-])s2)C1=O	-12	-53	-5.5*	/	-4	-5	+
O=[N+]([O-])c1ccc(N2CCCCCC2)c2nonc12	7	-3	/	/	6	2	/
COC12CCC3(CC1C(C)(O)C(C)(C)C)[C@H]1Cc4ccc(OC5OC(C(=O)O)[C@@H](O)C(O)[C@H]5O)c5c4[C@@]3(CCN1CC1CC1)C2O5 (stereo partly specified)	17	-2	/	/	-5	1	/
CNC(=O)O/N=C/c1nn(C(=O)C(C)(C)C)cc1Br	-2	3	-0.8	/	7	-19	/
CCc1ccc(N2C(=O)NC(=O)/C(=C\C=C\c3ccco3)C2=O)cc1	22*	71*	-3.9*	/	15	4	+
O=c1[nH]c(=S)n(-c2ccccc2)c(O)c1C=NCCN1CCNCC1	6	-6	/	/	2	9	/
Cc1cc2c(C(F)(F)F)cc(=O)oc2c2c1NCCC2	1	-1	0.12	31*	20	15	/	TLR4 MyD88 cnf=54*;BLA inh HeLa=55*
CCOc1ccc(N2C(=O)/C(=C\c3cccs3)C(=O)NC2=S)cc1	/	/	-4.4*	11	/	/	+
CCC(CO)(C(=O)OC1C[N+]2(C)CCC1CC2)c1ccccc1 (stereo unspecified)	-4	2	-0.56	12	-1	-2	/
COc1cc(/C=C2\C(=O)NC(=O)N(c3ccccc3)C2=O)cc(OC)c1OC	18	0	0.14	6	-10	-1	/
O=C1NC(=O)N(c2ccccc2)C(=O)/C1=C\C=C\c1ccccc1	21	35	-6*	/	4	/	+
CC1([N+](=O)[O-])COP(=O)(NCc2cccnc2)OC1 (stereo unspecified)	3	-10	/	/	-4	-17	/
CCOc1ccc(N2C(=O)/C(=C/c3ccco3)C(=O)NC2=S)cc1	-3	13	/	/	-2	8	/
O=[N+]([O-])c1ccc(NCc2ccccc2)c2nonc12	/	/	-6.8*	14	/	/	+
NC1=NC(=O)N2CC12 (stereo unspecified)	12	3	/	/	-4	-9	/
O=c1cc(C(F)(F)F)c2cc3c4c(c2o1)CCCN4CCC3	-16	-942	-4.8*	54*	68*	46*	+	TLR4 MyD88 cnf=49*;BLA inh HeLa=81*;TLR9-MyD88 cf=51*;BLA counter-1=55*;TLR9 CHO cytotox=-1;NOD2 RIPK2 conf=63*;BLA counter-2=76*
COC(=O)C1=C(c2ccc(OC(F)(F)F)cc2)C[C@@H]2CC[C@H]1N2C(=O)NC1CC1	4	-1	/	/	3	-6	/
O=C1NC(=O)N(c2ccccc2)C(=O)/C1=C\c1ccc([N+](=O)[O-])s1	/	-25	-6*	/	/	/	+
O=c1[nH]sc2cc(F)ccc12	81*	4	-4.9*	2	10	3	+	ABHD5-PLIN5 conf=40*;HNF4 split-luc=113*
CCC(C)C1NC(=O)C2CCCN2C(=O)C(CC(C)C)OC(=O)CCNC(=O)C(C)N(C)C(=O)C(C(C)C)N(C)C1=O (stereo unspecified)	-5	1	/	/	-1	-1	/
Cc1ccc(-n2c(CNCc3ccc(F)cc3)nc3ccccc3c2=O)cc1	-3	3	/	/	3	-2	/
CC1(C)OC(c2ccccc2)=C/C(=C/C=C2C(=O)NC(=S)NC2=O)O1	/	/	1.7	67*	/	/	/	TLR4 MyD88 cnf=63*;BLA inh HeLa=90*
Cc1ccc(N2C(=O)NC(=O)/C(=C/c3ccoc3)C2=O)cc1	6	4	-1.2	/	-9	-6	/
Cc1cc(C)cc(N2C(=O)NC(=O)/C(=C\C=C\c3ccco3)C2=O)c1	23*	59*	-4.5*	2	4	-2	+
COc1ccc(C(C)=O)cc1Cc1c(O)[nH]c(=S)[nH]c1=O	-6	-4	/	/	-3	5	/
CCCCN1C(=O)/C(=C/C=C/c2ccco2)C(=O)NC1=S	-5	0	-1.3	0	8	2	/
Cc1ccc(N2C(=O)NC(=O)/C(=C/C=C/c3ccco3)C2=O)cc1	17	83*	-4.5*	2	-11	-5	+
